According to publication PMC3900310 (Annals of Clinical and Translational Neurology, 2013):
Read-outs that look alike come from different tables or passages of the source.

Columns and labels:
[1] = system: focal cerebral ischemia (permanent fMCAO)
[2] = healthy volunteers; ref Surface Logix, Brighton, MA; cited from earlier work
endothelial cells = conditions: cited from earlier work
recombinant ROCK2 = recombinant ROCK2 (Homo sapiens, UniProt O75116); test: Recombinant ROCK2 radiometric enzyme assay; assay type: biochemical; conditions: versus ATP (Fig. 1B)
Sequence of recombinant ROCK2 (O75116 92-354 limits assumed): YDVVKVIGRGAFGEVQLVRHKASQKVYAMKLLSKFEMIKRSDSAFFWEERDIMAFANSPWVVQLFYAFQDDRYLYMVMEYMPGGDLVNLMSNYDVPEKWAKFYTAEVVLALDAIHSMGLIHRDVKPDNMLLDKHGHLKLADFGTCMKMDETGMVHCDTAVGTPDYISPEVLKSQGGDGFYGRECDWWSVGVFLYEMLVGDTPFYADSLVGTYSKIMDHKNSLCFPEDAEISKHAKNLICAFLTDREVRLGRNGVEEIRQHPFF

ROCK2 = conditions: read-out: ROCK2 IC50; cited from earlier work
[3] = system: cortical perfusion during dMCAO; test: Distal middle cerebral artery occlusion; assay type: in vivo, mice; conditions: 200 mg/kg 90 min before dMCAO, laser speckle flowmetry
In short: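 Male mice (25–30 g) given test compound or vehicle (0.4% methylcellulose) by orogastric gavage. […] Mice were intubated, mechanically ventilated and femoral-artery catheterized for blood pressure and blood sampling. Cortical perfusion was imaged by laser speckle through intact skull. Per-pixel CBF was taken relative to preischemic baseline. Areas with residual CBF ≤20%, 21–30% and 31–40% were thresholded.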

ROCK1 = conditions: read-out: ROCK1 IC50; cited from earlier work
[4] = system: focal cerebral ischemia (transient fMCAO)
[5] = Systemic physiological parameters; assay type: in vivo, mice; conditions: 200 mg/kg
recombinant ROCK1 = recombinant ROCK1 (Homo sapiens, UniProt Q13464); test: Recombinant ROCK1 radiometric enzyme assay; assay type: biochemical; conditions: concentrations up to 10 μmol/L, recombinant enzyme system
Sequence of recombinant ROCK1 (Q13464 76-338 limits assumed): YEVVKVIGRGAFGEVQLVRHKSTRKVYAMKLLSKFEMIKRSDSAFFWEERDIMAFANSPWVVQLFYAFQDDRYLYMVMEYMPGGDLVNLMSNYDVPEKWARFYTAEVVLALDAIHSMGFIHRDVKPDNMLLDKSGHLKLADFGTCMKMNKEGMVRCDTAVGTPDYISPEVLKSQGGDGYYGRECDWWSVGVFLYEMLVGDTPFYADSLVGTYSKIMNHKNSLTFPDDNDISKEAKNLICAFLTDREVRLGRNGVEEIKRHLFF

[6] = Pharmacokinetic study: plasma and brain concentrations after oral gavage; assay type: in vivo, mice; conditions: for AUC(0-t) / Cmax / k el: male, C57BL/6, mouse, po
In short: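 Male mice received 100 or 200 mg/kg twice daily by orogastric gavage, five doses. Each time point, from just before the last dose, used a separate group (n = 5). Jugular blood went into K3 EDTA tubes and was spun at 1000 g for 3 min at 4°C. Brains were harvested after saline perfusion. Samples were stored at −80°C and assayed by high-resolution MS. Noncompartmental analysis used best-fit λz, plus one-compartment zero- or first-order models. Brain/plasma exposure was taken as the AUC ratio.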

[7] = system: ROCK activity (MYPT1 phosphorylation); test: MYPT1 Thr696 phosphorylation in brain and heart after systemic administration; assay type: in vivo, mice; conditions: 10 mg/kg, intraperitoneal
[8] = permanent ischemia, 1 h postischemic onset, 200 mg/kg, sacrifice at 24 h
[9] = aged (12 months) mice, 1 h postischemic onset, 200 mg/kg
[10] = diabetic (db/db) mice, 1 h postischemic onset, 200 mg/kg
[11] = dose response, 24 h preischemic onset, 100 mg/kg every 12 h
[12] = dose response, 24 h preischemic onset, 200 mg/kg every 12 h
[13] = dose response, 24 h preischemic onset, 300 mg/kg every 12 h
[14] = female mice, 1 h postischemic onset, 200 mg/kg
[15] = therapeutic window, 1 h postischemic onset, 200 mg/kg
[16] = therapeutic window, 3 h postischemic onset, 200 mg/kg
[17] = therapeutic window, 6 h postischemic onset, 200 mg/kg
[18] = plasma, one-compartment first-order kinetic absorption model, 100 mg/kg

SMILES: CC(C)NC(=O)COc1cccc(-c2nc(Nc3ccc4[nH]ncc4c3)c3ccccc3n2)c1 [KD025]
- efficacy on infarct volume in permanent ischemia ([1]; 200 mg/kg starting 1 h after permanent fMCAO, infarct volume at 24 h): lost its efficacy
- Mortality [1, 8]: 6/15
- Weight loss [1, 8]: 3.5 ± 0.3 g
- side effects in phase I study [2]: no major side effects
- mode of ROCK2 inhibition (recombinant ROCK2): competitive with ATP
- area of perfusion defect versus vehicle [3]: significantly reduced
- IC50 (ROCK1): 24 µM
- tissue loss in the ipsilateral hemisphere versus vehicle ([4]; 200 mg/kg twice a day for 36 h starting 1 h after ischemia onset, measured 4 weeks after ischemia): significantly reduced
- efficacy on infarct volume ([4]; 200 mg/kg, treatment started 6 h after ischemia onset): completely lost
- infarct volume reduction ([4]; 200 mg/kg, treatment starting 1 h after onset of fMCAO): 34%
- infarct volume reduction ([4]; 200 mg/kg, treatment starting 3 h after onset of fMCAO): 26%
- adverse effects observed ([4]; 300 mg/kg dose level): increased incidence of vomiting and respiratory difficulties
- infarct volume reduction ([4]; aged (12 months) male mice, 200 mg/kg starting 1 h after fMCAO): 34%
- Mortality [4, 9]: 2/8
- Weight loss [4, 9]: 3.4 ± 0.6 g
- Mortality [4, 10]: 0/8
- Weight loss [4, 10]: 3.8 ± 0.3 g
- Mortality [4, 11]: 0/6
- Weight loss [4, 11]: 4.3 ± 0.6 g
- Mortality [4, 12]: 1/8
- Weight loss [4, 12]: 3.5 ± 0.4 g
- Mortality [4, 13]: 2/9
- Weight loss [4, 13]: 4.5 ± 0.5 g
- infarct volume reduction ([4]; female mice, 200 mg/kg starting 1 h after fMCAO): 42%
- Mortality [4, 14]: 0/9
- Weight loss [4, 14]: 3.5 ± 0.4 g
- effect on infarct volume in combination with atorvastatin ([4]; mouse, in vivo): did not show an additive or synergistic effect
- therapeutic window of efficacy ([4]; mouse, in vivo): at least 3 h
- neurological deficits, 5-point scoring system ([4]; preischemic treatment, assessed at 48 h prior to sacrifice): ameliorated
- Mortality [4, 15]: 1/9
- Weight loss [4, 15]: 5.7 ± 0.2 g
- Mortality [4, 16]: 0/15
- Weight loss [4, 16]: 5.2 ± 0.2 g
- Mortality [4, 17]: 1/8
- Weight loss [4, 17]: 5.6 ± 0.3 g
- incidence of hemorrhagic transformation, semi-quantitative grading ([4]; transient fMCAO model (Fig. S1)): did not detect an increase
- infarct volume reduction ([4]; type 2 diabetic db/db mice, 200 mg/kg starting 1 h after fMCAO): 32%
- arterial blood pressure lower compared with vehicle [5]: 8%
- HR ([5]; N = 5 mice, mean ± SEM): 618 ± 19 bpm
- pCO2 ([5]; N = 5 mice, mean ± SEM): 29 ± 2 mmHg
- pO2 ([5]; N = 5 mice, mean ± SEM): 135 ± 13 mmHg
- BP ([5]; N = 5 mice, mean ± SEM, P = 0.06 versus vehicle): 77 ± 3 mmHg
- pH ([5]; arterial, N = 5 mice, mean ± SEM): 7.36 ± 0.02
- effect on ROCK1 enzymatic activity (recombinant ROCK1): little effect
- λ2 (slope of the log-linear terminal phase) ([6]; brain, non-compartmental analysis, 100 mg/kg every 12 h, five doses, oral gavage): 0.31 1/h
- A (absorption) ([6]; brain, one-compartment first-order kinetic absorption model, 100 mg/kg): 0.67 µg/mL
- AUC(0-t) ([6]; brain, 100 mg/kg): 2280 ng·h/mL
- Cmax ([6]; brain, 100 mg/kg): 540 ng/mL
- k el ([6]; brain, 100 mg/kg): 8.89e-05 s⁻¹
- AUC(0-t) ([6]; plasma, 100 mg/kg): 42300 ng·h/mL
- Cmax ([6]; plasma, 100 mg/kg): 7280 ng/mL
- k el ([6]; plasma, 100 mg/kg): 5e-05 s⁻¹
- A (absorption) [6, 18]: 9.16 µg/mL
- Ka (absorption rate constant) [6, 18]: 2.23 h⁻¹
- V [6, 18]: 11.90 L

SMILES: O=c1[nH]ccc2c(S(=O)(=O)N3CCCNCC3)cccc12 [hydroxyfasudil]
- ROCK activity measured by MYPT1 phosphorylation, relative to effect of KD025 [7]: comparable
